From ChEMBL document CHEMBL1138217, “Rapid discovery and structure-activity profiling of novel inhibitors of human immunodeficiency virus type 1 protease enabled by the copper(I)-catalyzed synthesis of 1,2,3-triazoles and their further functionalization” (J Med Chem, 2006) come the findings set out here.

Molecules are shown by their SMILES.

The target of experiment [1] is Human immunodeficiency virus type 1 protease (Human immunodeficiency virus 1, UniProt Q72874). The experiment is described as follows: Inhibition of HIV1 protease. In a few lines:
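HIV-1 protease (SF-2-WTQ7K-Pr construct for the isolated inhibitors) at 20 µg/mL with 50 µM fluorogenic substrate Abz-Thr-Ile-Nle/Phe-(p-NO2)Gln-Arg-NH2, in 0.1 M MES, 0.2 M NaCl, pH 5.25, 5% (v/v) glycerol. Crude mixtures were screened at 5 µM as percent inhibition.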

The target in experiment [2] is Human immunodeficiency virus type 1 protease (Human immunodeficiency virus 1) (UniProt Q72874). The experiment is described as follows: Inhibition of HIV1 protease at 5 uM. The procedure, abridged:
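Crude click-reaction DMSO mixtures (azide-alkyne, CuSO4 with copper turning, 1:1 tBuOH/H2O, 50 °C, 5 days) diluted to 5 µM in 0.1 M MES, 0.2 M NaCl, pH 5.25, 5% glycerol; HIV-1 protease 20 µg/mL plus fluorogenic substrate 50 µM added; fluorescence read directly in microplate; percent inhibition; TL-3 100 nM positive control.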

As to `Cc1ccc(C)c(N2CCN(Cc3nnn([C@@H](Cc4ccccc4)[C@H](Cc4ccccc4)NC(=O)OC4CCCC4)c3[C@@H](C)O)CC2)c1`, the Ki – broadly, a dissociation constant, usually derived from enzyme kinetics or from competition with a known ligand – in experiment [1] came to 25 nM. This counts as double-digit nanomolar.

As for `Cc1cccc(N2CCN(Cc3cn([C@@H](Cc4ccccc4)[C@H](Cc4ccccc4)NC(=O)OC4CCCC4)nn3)CC2)c1`, the inhibition (commonly the relative decrease from the control value, in per cent) in experiment [2] came to 87%.

In turn, `Cc1ccc(Cl)cc1N1CCN(Cc2cn([C@@H](Cc3ccccc3)[C@H](Cc3ccccc3)NC(=O)OCC3CCCC3)nn2)CC1` displayed an inhibition in experiment [2] of 76%.

For `O=C(N[C@@H](Cc1ccccc1)[C@H](Cc1ccccc1)n1cc(CN2CCN(c3cccc(Cl)c3)CC2)nn1)OC1CCCC1`, the inhibition in experiment [2] came out at 93%.

With `O=C(N[C@@H](Cc1ccccc1)[C@H](Cc1ccccc1)n1cc(CN2CC=C(c3ccc(Cl)cc3)CC2)nn1)OC1CCCC1`, in experiment [2], the inhibition worked out at 58%.

In experiment [2], `Cc1ccc(Cl)cc1N1CCN(Cc2cn([C@@H](Cc3ccccc3)[C@H](Cc3ccccc3)NC(=O)OC3CCC3)nn2)CC1` came in with an inhibition of 75%.

In experiment [2], `O=C(N[C@@H](Cc1ccccc1)[C@H](Cc1ccccc1)n1cc(CN2CCN(c3cccc(O)c3)CC2)nn1)OC1CCCC1` registered an inhibition of 85%.

In experiment [2], `Cc1ccc(Cl)cc1N1CCN(Cc2cn([C@@H](Cc3ccccc3)[C@H](Cc3ccccc3)NC(=O)OCc3ccccc3)nn2)CC1` displayed an inhibition of 29%.

Molecule `CCOC(=O)N1CCN(Cc2cn([C@@H](Cc3ccccc3)[C@H](Cc3ccccc3)NC(=O)OC3CCCC3)nn2)CC1` yielded an inhibition in experiment [2] of 27%.

As for `O=C(N[C@@H](Cc1ccccc1)[C@H](Cc1ccccc1)n1cc(CN2CCC(Cc3ccccc3)CC2)nn1)OC1CCCC1`, the inhibition in experiment [2] was determined as 70%.

Consider `O=C(N[C@@H](Cc1ccccc1)[C@H](Cc1ccccc1)n1cc(CN2CCN(c3cccc(C(F)(F)F)c3)CC2)nn1)OC1CCCC1` (stereo in doubt; (S,S)-11s), for which, in experiment [2], the inhibition was determined as 86%.

Consider `O=C(N[C@@H](Cc1ccccc1)[C@H](Cc1ccccc1)n1cc(CN2CCC(O)(c3ccc(Cl)c(C(F)(F)F)c3)CC2)nn1)OC1CCCC1`, for which, in experiment [2], the inhibition worked out at 48%.

Molecule `O=C(N[C@@H](Cc1ccccc1)[C@H](Cc1ccccc1)n1cc(CN2CCC(O)(c3cccc(C(F)(F)F)c3)CC2)nn1)OC1CCCC1` came in with an inhibition in experiment [2] of 34%.

`O=C(N[C@@H](Cc1ccccc1)[C@H](Cc1ccccc1)n1cc(CN2CCN(c3ccccc3)CC2)nn1)OC1CCCC1` returned an inhibition in experiment [2] of 82%.

Regarding `Cc1ccc(Cl)cc1N1CCN(Cc2cn([C@@H](Cc3ccccc3)[C@H](Cc3ccccc3)NC(=O)C3CCCC3)nn2)CC1`, in experiment [2], the inhibition turned out to be 28%.

`Cc1ccc(Cl)cc1N1CCN(Cc2cn([C@@H](Cc3ccccc3)[C@H](Cc3ccccc3)NC(=O)NC3CCCCC3)nn2)CC1`: in experiment [2], the inhibition stood at 15%.

In turn, `COc1ccccc1N1CCN(Cc2cn([C@@H](Cc3ccccc3)[C@H](Cc3ccccc3)NC(=O)OC3CCCC3)nn2)CC1` had an inhibition in experiment [2] of 38%.

As to `Cc1ccc(C)c(N2CCN(Cc3nnn([C@@H](Cc4ccccc4)[C@H](Cc4ccccc4)NC(=O)OC4CCCC4)c3CO)CC2)c1`, in experiment [1], the Ki was determined as 14 nM.

Take `O=C(N[C@@H](Cc1ccccc1)[C@H](Cc1ccccc1)n1cc(CN2CCC3(CC2)C(=O)NCN3c2ccccc2)nn1)OC1CCCC1`: the inhibition in experiment [2] was found to be 17%.

`O=C(N[C@@H](Cc1ccccc1)[C@H](Cc1ccccc1)n1cc(CN2CCCC(c3ccccc3)C2)nn1)OC1CCCC1` (stereo not given in full) yielded an inhibition in experiment [2] of 28%.

In experiment [2], `O=C(N[C@@H](Cc1ccccc1)[C@H](Cc1ccccc1)n1cc(CN2CCN(c3cccc(C(F)(F)F)c3)CC2)nn1)OC1CCCC1` (stereo in doubt; (S,S)-7d) registered an inhibition of 87%.

Turning to `O=C(N[C@@H](Cc1ccccc1)[C@H](Cc1ccccc1)n1cc(CN2CCN(c3ccc(Cl)c(Cl)c3)CC2)nn1)OC1CCCC1`, the inhibition in experiment [2] came to 86%.

In the case of `Cc1c(Cl)cccc1N1CCN(Cc2cn([C@@H](Cc3ccccc3)[C@H](Cc3ccccc3)NC(=O)OC3CCCC3)nn2)CC1`, in experiment [2], the inhibition came to 86%.

`CCOC(=O)N[C@@H](Cc1ccccc1)[C@H](Cc1ccccc1)n1cc(CN2CCN(c3cc(Cl)ccc3C)CC2)nn1` showed an inhibition in experiment [2] of 41%.

In turn, `Cc1ccc(Cl)cc1N1CCN(Cc2cn([C@@H](Cc3ccccc3)[C@H](Cc3ccccc3)NC(=O)NC(C)C)nn2)CC1` yielded an inhibition in experiment [2] of 19%.

`Cc1ccc(Cl)cc1N1CCN(Cc2cn([C@@H](Cc3ccccc3)[C@H](Cc3ccccc3)NC(=O)OCC3CCCCC3)nn2)CC1` displayed an inhibition in experiment [2] of 53%.

`O=C(N[C@@H](Cc1ccccc1)[C@H](Cc1ccccc1)n1cc(CN2CCN(c3ccc(Cl)cc3)CC2)nn1)OC1CCCC1` showed an inhibition in experiment [2] of 77%.

For `Cc1ccc(Cl)cc1N1CCN(Cc2cn([C@@H](Cc3ccccc3)[C@H](Cc3ccccc3)NC(=O)OCC(C)C)nn2)CC1`, the inhibition in experiment [2] came out at 73%.

`O=C(N[C@@H](Cc1ccccc1)[C@H](Cc1ccccc1)n1cc(CN2CCN(c3ccccn3)CC2)nn1)OC1CCCC1` displayed an inhibition in experiment [2] of 36%.

In turn, `O=C(N[C@@H](Cc1ccccc1)[C@H](Cc1ccccc1)n1cc(CN2CCC(O)(c3ccccc3)CC2)nn1)OC1CCCC1` yielded an inhibition in experiment [2] of 20%.

`O=C(N[C@@H](Cc1ccccc1)[C@H](Cc1ccccc1)n1cc(CN2CCN(c3cnccn3)CC2)nn1)OC1CCCC1` returned an inhibition in experiment [2] of 14%.

In experiment [2], `O=C(N[C@@H](Cc1ccccc1)[C@H](Cc1ccccc1)n1cc(CN2CCN(c3ncccn3)CC2)nn1)OC1CCCC1` had an inhibition of 25%.

`Cc1ccc(Cl)cc1N1CCN(Cc2cn([C@@H](Cc3ccccc3)[C@H](Cc3ccccc3)NC(=O)OC3CCCCC3)nn2)CC1` showed an inhibition in experiment [2] of 66%.

In experiment [2], `O=C(N[C@@H](Cc1ccccc1)[C@H](Cc1ccccc1)n1cc(CN2CCN(c3ccc(F)cc3)CC2)nn1)OC1CCCC1` registered an inhibition of 64%.

With `Cc1ccc(Cl)cc1N1CCN(Cc2cn([C@@H](Cc3ccccc3)[C@H](Cc3ccccc3)NC(=O)OCC3CCC3)nn2)CC1`, the inhibition in experiment [2] amounted to 75%.

Molecule `O=C(N[C@@H](Cc1ccccc1)[C@H](Cc1ccccc1)n1cc(CN2CCN(C3CCCCC3)CC2)nn1)OC1CCCC1` yielded an inhibition in experiment [2] of 22%.

In turn, `O=C(N[C@@H](Cc1ccccc1)[C@H](Cc1ccccc1)n1cc(CN2CCC(O)(c3ccc(Cl)cc3)CC2)nn1)OC1CCCC1` yielded an inhibition in experiment [2] of 26%.

As to `O=C(N[C@@H](Cc1ccccc1)[C@H](Cc1ccccc1)n1cc(CN2CCN(c3ccccc3Cl)CC2)nn1)OC1CCCC1`, the inhibition in experiment [2] stood at 76%.

In experiment [2], `Cc1ccc(Cl)cc1N1CCN(Cc2cn([C@@H](Cc3ccccc3)[C@H](Cc3ccccc3)NC(=O)OCC3CC3)nn2)CC1` had an inhibition of 69%.

As for `O=C(N[C@@H](Cc1ccccc1)[C@H](Cc1ccccc1)n1cc(CN2CCN(c3ccncc3)CC2)nn1)OC1CCCC1`, the inhibition in experiment [2] was found to be 12%.

Take `CCN1CCN(Cc2cn([C@@H](Cc3ccccc3)[C@H](Cc3ccccc3)NC(=O)OC3CCCC3)nn2)CC1`: in experiment [2], the inhibition is 26%.

Molecule `O=C(N[C@@H](Cc1ccccc1)[C@H](Cc1ccccc1)n1cc(CN2CCN(c3cc(Cl)cc(Cl)c3)CC2)nn1)OC1CCCC1` came in with an inhibition in experiment [2] of 89%.

On to `Cc1ccc(Cl)cc1N1CCN(Cc2cn([C@@H](Cc3ccccc3)[C@H](Cc3ccccc3)NC(=O)c3ccco3)nn2)CC1`, for which the inhibition in experiment [2] turned out to be 25%.

The molecule `O=C(N[C@@H](Cc1ccccc1)[C@H](Cc1ccccc1)n1cc(CN2CCN(Cc3ccc4c(c3)OCO4)CC2)nn1)OC1CCCC1` showed an inhibition in experiment [2] of 29%.

`O=C(N[C@@H](Cc1ccccc1)[C@H](Cc1ccccc1)n1cc(CN2CCC(n3c(=O)[nH]c4ccccc43)CC2)nn1)OC1CCCC1` returned an inhibition in experiment [2] of 23%.

Molecule `Cc1cccc(N2CCN(Cc3cn([C@@H](Cc4ccccc4)[C@H](Cc4ccccc4)NC(=O)OC4CCCC4)nn3)CC2C)c1` (stereo not given in full) gave an inhibition in experiment [2] of 55%.

`Cc1ccc(Cl)cc1N1CCN(Cc2cn([C@@H](Cc3ccccc3)[C@H](Cc3ccccc3)NC(=O)NC3CCCC3)nn2)CC1` showed an inhibition in experiment [2] of 19%.

Molecule `O=C(N[C@@H](Cc1ccccc1)[C@H](Cc1ccccc1)n1cc(CN2CCN(C(=O)OCc3ccccc3)CC2)nn1)OC1CCCC1` had an inhibition in experiment [2] of 35%.

Take `O=C(N[C@@H](Cc1ccccc1)[C@H](Cc1ccccc1)n1cc(CN2CCN(c3ccc(F)cc3F)CC2)nn1)OC1CCCC1`: the inhibition in experiment [2] came out at 81%.

Take `Cc1ccc(Cl)cc1N1CCN(Cc2cn([C@@H](Cc3ccccc3)[C@H](Cc3ccccc3)NC(=O)OC3CCCCCC3)nn2)CC1`: the inhibition in experiment [2] turned out to be 63%.

As to `O=C(N[C@@H](Cc1ccccc1)[C@H](Cc1ccccc1)n1cc(CN2CCN(c3ccc(C(F)(F)F)cc3)CC2)nn1)OC1CCCC1`, the inhibition in experiment [2] came to 48%.

As for `CC(C)(C)OC(=O)N1CCN(Cc2cn([C@@H](Cc3ccccc3)[C@H](Cc3ccccc3)NC(=O)OC3CCCC3)nn2)CC1`, in experiment [2], the inhibition was determined as 51%.

For the molecule `Cc1ccc(Cl)cc1N1CCN(Cc2cn([C@@H](Cc3ccccc3)[C@H](Cc3ccccc3)NC(=O)C3CCCCC3)nn2)CC1`, in experiment [2], the inhibition stood at 17%.

In turn, `Cc1ccc(Cl)cc1N1CCN(Cc2cn([C@@H](Cc3ccccc3)[C@H](Cc3ccccc3)NC(=O)O[C@H]3CCOC3)nn2)CC1` had an inhibition in experiment [2] of 85%.

In turn, `Cc1ccccc1N1CCN(Cc2cn([C@@H](Cc3ccccc3)[C@H](Cc3ccccc3)NC(=O)OC3CCCC3)nn2)CC1` came in with an inhibition in experiment [2] of 80%.

Molecule `Cc1ccc(Cl)cc1N1CCN(Cc2cn([C@@H](Cc3ccccc3)[C@H](Cc3ccccc3)NC(=O)Oc3ccccc3)nn2)CC1` showed an inhibition in experiment [2] of 31%.

In experiment [2], `COC(=O)N[C@@H](Cc1ccccc1)[C@H](Cc1ccccc1)n1cc(CN2CCN(c3cc(Cl)ccc3C)CC2)nn1` registered an inhibition of 25%.

In the case of `Cc1ccc(Cl)cc1N1CCN(Cc2cn([C@@H](Cc3ccccc3)[C@H](Cc3ccccc3)NC(=O)Nc3ccc(F)cc3)nn2)CC1`, the inhibition in experiment [2] is 30%.

`Cc1ccc(Cl)cc1N1CCN(Cc2cn([C@@H](Cc3ccccc3)[C@H](Cc3ccccc3)NC(=O)OCC3CCCO3)nn2)CC1` (stereo not given in full) came in with an inhibition in experiment [2] of 41%.

As for `O=C(N[C@@H](Cc1ccccc1)[C@H](Cc1ccccc1)n1cc(CN2CCC(c3ccccc3)CC2)nn1)OC1CCCC1`, the inhibition in experiment [2] was 67%.
